Measurements taken from ChEMBL document CHEMBL1821619 (Bioorg Med Chem Lett, 2011).
pIC50, pKi: −log10 of the molar value.

Columns and labels:
[1] = target: CYP3A4 (Homo sapiens, UniProt P08684); assay: Inhibition of CYP3A4 at 1 uM; assay type: ADME
Procedure, shortened: (§1)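 Compounds were incubated at 37 ± 0.5 °C with agitation with human recombinant CYP isoforms, isoform-selective fluorescent substrates and an NADPH-generating system.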

[2] = target: CYP2C9 (Homo sapiens, UniProt P11712); assay: Inhibition of CYP2C9 at 1 uM; assay type: ADME; procedure, shortened: as §1
CYP2C9, sequence (P11712 whole entry): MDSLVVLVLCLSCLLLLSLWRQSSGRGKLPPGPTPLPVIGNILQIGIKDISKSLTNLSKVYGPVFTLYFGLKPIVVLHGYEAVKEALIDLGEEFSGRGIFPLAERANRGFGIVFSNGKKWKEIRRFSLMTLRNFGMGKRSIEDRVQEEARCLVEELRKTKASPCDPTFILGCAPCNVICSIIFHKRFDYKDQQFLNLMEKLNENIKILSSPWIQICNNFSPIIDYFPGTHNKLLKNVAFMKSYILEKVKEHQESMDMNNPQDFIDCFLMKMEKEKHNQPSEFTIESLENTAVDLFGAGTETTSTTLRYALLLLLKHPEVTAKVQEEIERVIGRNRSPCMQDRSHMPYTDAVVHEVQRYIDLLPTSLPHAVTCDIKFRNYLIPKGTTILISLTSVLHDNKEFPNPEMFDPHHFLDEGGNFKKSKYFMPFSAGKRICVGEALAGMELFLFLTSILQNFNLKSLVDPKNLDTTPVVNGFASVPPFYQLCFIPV

[3] = target: Histamine H3 receptor (Homo sapiens, UniProt Q9Y5N1); assay: Displacement of [125I]Iodoproxyfan from recombinant human histamine H3 receptor expressed in HEK293 cells after 60 mins; assay type: cell-based
Histamine H3 receptor (Homo sapiens, UniProt Q9Y5N1), sequence (Q9Y5N1 whole entry): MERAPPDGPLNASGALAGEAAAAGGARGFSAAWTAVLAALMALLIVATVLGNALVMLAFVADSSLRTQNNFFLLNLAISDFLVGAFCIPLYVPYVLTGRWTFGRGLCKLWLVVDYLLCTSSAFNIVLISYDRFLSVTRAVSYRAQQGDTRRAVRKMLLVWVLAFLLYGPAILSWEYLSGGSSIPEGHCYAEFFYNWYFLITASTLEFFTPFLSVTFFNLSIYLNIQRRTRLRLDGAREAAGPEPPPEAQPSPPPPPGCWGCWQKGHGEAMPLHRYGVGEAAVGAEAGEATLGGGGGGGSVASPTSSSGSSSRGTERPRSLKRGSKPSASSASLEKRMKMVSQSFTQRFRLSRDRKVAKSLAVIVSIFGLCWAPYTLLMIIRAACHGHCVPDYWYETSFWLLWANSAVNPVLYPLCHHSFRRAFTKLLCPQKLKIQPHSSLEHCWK

[4] = target: CYP2D6 (Homo sapiens, UniProt P10635); assay: Inhibition of CYP2D6 at 1 uM; assay type: ADME; procedure, shortened: as §1
CYP2D6, sequence (P10635 whole entry): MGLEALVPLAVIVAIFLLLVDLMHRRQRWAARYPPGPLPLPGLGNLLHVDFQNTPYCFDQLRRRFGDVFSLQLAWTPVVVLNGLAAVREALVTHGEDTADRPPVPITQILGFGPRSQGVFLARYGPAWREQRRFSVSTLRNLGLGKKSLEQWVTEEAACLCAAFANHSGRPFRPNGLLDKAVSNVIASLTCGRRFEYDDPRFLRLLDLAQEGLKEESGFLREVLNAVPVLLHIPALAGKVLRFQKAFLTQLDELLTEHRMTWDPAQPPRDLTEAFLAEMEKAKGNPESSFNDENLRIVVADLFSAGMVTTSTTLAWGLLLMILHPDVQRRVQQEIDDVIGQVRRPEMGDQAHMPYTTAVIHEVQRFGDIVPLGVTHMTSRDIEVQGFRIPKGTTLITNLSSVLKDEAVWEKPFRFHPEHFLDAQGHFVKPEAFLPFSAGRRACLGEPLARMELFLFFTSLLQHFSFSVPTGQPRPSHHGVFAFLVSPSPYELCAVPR

[5] = target: Cytochrome P450 3A4 (Homo sapiens, UniProt P08684); assay: Inhibition of CYP3A4; assay type: ADME; procedure, shortened: as §1
Cytochrome P450 3A4, sequence (P08684 whole entry): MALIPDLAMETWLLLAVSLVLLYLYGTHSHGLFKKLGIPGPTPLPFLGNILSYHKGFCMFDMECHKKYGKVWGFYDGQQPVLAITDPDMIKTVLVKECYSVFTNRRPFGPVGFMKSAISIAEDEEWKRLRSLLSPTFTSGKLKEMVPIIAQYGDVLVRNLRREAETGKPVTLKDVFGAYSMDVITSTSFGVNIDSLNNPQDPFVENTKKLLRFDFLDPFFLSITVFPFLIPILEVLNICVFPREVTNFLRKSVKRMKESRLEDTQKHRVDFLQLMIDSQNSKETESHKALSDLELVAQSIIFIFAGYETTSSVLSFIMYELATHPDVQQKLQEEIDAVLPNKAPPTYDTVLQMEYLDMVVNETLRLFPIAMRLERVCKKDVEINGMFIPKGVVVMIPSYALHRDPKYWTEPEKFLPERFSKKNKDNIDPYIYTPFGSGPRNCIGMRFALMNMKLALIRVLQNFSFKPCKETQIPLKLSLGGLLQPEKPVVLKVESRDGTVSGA

[6] = system: Mus musculus; assay: Inverse agonist activity at histamine H3 receptor in po dosed Swiss mouse assessed as brain N-tele-methylhistamine level measured after 90 mins by enzyme immunoassay; assay type: functional; details: 1.5 h
Procedure, shortened: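 Compounds were given orally to at least 6 male Swiss mice per dose. Brain N-tele-methylhistamine was measured by enzyme immunoassay 90 min after dosing. Intrinsic activity was scaled to ciproxifan as the reference full inverse agonist. ED50 is given as mean ± SEM.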

[7] = target: Histamine H3 receptor (Mus musculus, UniProt P58406); assay: Displacement of [125I]Iodoproxyfan from mouse brain cortex histamine H3 receptor after 60 mins; assay type: tissue-based
Histamine H3 receptor (Mus musculus, UniProt P58406), sequence (P58406 whole entry): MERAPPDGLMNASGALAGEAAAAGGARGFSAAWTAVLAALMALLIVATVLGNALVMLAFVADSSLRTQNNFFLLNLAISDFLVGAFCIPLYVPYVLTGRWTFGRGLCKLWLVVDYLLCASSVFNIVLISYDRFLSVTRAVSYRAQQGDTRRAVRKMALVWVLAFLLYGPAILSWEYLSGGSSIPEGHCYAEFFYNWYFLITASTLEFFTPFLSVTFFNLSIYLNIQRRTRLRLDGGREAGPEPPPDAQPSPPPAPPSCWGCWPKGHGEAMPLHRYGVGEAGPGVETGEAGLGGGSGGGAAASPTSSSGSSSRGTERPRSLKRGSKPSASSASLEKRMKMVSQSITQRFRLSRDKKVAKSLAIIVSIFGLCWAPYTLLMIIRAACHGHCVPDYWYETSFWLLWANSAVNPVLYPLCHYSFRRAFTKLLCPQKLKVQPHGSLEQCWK
Procedure, shortened: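 Competition binding used [125I]-iodoproxyfan against human recombinant H3R and native mouse brain cortex H3R. Ki values are means of at least two experiments run in duplicate or triplicate, reported as mean ± SEM.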

[8] = target: Cytochrome P450 2D6 (Homo sapiens, UniProt P10635); assay: Inhibition of CYP2D6; assay type: ADME; procedure, shortened: as §1
Cytochrome P450 2D6, sequence (P10635 whole entry): as the sequence (P10635 whole entry) above

[9] = target: Cytochrome P450 2C9 (Homo sapiens, UniProt P11712); assay: Inhibition of CYP2C9; assay type: ADME; procedure, shortened: as §1
Cytochrome P450 2C9, sequence (P11712 whole entry): as the sequence (P11712 whole entry) above

[10] = target: T1, hERG (KCNH2) (Homo sapiens, UniProt Q12809); assay: Inhibition of human ERG expressed in HEK293 cells at 10 uM by patch clamp assay; assay type: cell-based; details: HEK293 cells expressing human ERG
T1 sequence (Q12809 whole entry): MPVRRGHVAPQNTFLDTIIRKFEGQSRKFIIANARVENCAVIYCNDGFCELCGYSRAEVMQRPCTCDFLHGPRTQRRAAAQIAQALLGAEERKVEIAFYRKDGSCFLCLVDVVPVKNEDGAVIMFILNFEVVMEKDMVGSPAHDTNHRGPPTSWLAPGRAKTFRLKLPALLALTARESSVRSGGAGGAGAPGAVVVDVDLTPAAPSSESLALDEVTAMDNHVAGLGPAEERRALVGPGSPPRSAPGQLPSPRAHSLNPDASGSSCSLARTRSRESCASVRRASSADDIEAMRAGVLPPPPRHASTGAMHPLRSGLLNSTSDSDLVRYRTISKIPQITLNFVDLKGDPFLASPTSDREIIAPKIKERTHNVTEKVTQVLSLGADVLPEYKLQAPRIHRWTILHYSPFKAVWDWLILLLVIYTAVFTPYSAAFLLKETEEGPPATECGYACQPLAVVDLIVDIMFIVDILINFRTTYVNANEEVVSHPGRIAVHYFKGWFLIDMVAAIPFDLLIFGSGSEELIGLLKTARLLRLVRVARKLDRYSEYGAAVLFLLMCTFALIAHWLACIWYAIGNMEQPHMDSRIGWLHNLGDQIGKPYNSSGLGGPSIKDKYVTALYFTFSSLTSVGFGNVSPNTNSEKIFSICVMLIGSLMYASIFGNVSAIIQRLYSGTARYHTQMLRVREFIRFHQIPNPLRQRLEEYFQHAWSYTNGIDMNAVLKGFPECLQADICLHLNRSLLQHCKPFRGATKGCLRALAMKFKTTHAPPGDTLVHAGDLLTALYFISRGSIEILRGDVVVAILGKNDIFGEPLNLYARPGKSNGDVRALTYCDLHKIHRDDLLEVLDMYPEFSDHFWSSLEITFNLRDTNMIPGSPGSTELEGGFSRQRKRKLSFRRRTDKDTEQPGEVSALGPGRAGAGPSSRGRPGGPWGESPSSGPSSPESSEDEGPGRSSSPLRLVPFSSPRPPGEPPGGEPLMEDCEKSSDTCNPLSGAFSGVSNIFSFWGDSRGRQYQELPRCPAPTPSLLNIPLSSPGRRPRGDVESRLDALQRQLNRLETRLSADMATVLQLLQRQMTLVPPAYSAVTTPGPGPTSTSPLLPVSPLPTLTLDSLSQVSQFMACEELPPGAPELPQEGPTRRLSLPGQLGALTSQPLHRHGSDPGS

[11] = target: T1, hERG (KCNH2); assay: Inhibition of human ERG expressed in HEK293 cells at 1 uM by patch clamp assay; assay type: cell-based; details: HEK293 cells expressing human ERG
[12] = system: Liver; assay: Metabolic stability in mouse liver microsomes at 100 nM upto 250 mins by LC-MS/MS; assay type: ADME, Microsome; details: 0.1 µM
Procedure, shortened: (§2)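 Compound at 100 nM was incubated with pooled human or mouse liver microsomes (0.5 mg/mL protein) plus NADP. Remaining compound was followed over time by LC-MS/MS.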

[13] = AUC (0 to 8 hrs) in Swiss mouse plasma at 10 mg/kg, po by LC-MS/MS; assay type: ADME, organism-based; design: time < 8 hr, dose 10 mg/kg, route oral
Procedure, shortened: (§3)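 Male Swiss mice received a single 10 mg/kg oral dose. Compound was quantified in plasma and brain tissue by LC-MS/MS over 8 h, and AUC0-8h was derived. Data are mean ± SEM of 3 mice.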

[14] = system: Liver microsomes; assay: Metabolic stability in human liver microsomes at 100 nM upto 250 mins by LC-MS/MS; assay type: ADME, Microsome; details: 0.1 µM; procedure, shortened: as §2
[15] = Ratio of AUC (0 to 8 hrs) in Swiss mouse brain to AUC (0 to 8 hrs) in Swiss mouse plasma at 10 mg/kg, po by LC-MS/MS; assay type: ADME, organism-based; design: dose 10 mg/kg, route oral; details: brain and plasma, read-out: Ratio AUC
Procedure, shortened: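 Male Swiss mice given single 10 mg/kg oral dose; plasma and brain tissue sampled over 0–8 h and drug quantified by LC-MS/MS; AUC0-8h computed for each matrix, ratio brain to plasma; mean ± SEM of 3 mice.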

[16] = AUC (0 to 8 hrs) in Swiss mouse brain at 10 mg/kg, po by LC-MS/MS; assay type: ADME, organism-based; design: time < 8 hr, dose 10 mg/kg, route oral; procedure, shortened: as §3
[17] = AUC (0 to 3 hrs) in Swiss mouse brain at 10 mg/kg, po by LC-MS/MS; assay type: ADME, organism-based; design: time < 3 hr, dose 10 mg/kg, route oral
[18] = Tmax in Swiss mouse plasma at 10 mg/kg, po by LC-MS/MS; assay type: ADME, organism-based; design: dose 10 mg/kg, route oral
[19] = AUC (0 to 3 hrs) in Swiss mouse plasma at 10 mg/kg, po by LC-MS/MS; assay type: ADME, organism-based; design: time < 3 hr, dose 10 mg/kg, route oral
[20] = Tmax in Swiss mouse brain at 10 mg/kg, po by LC-MS/MS; assay type: ADME, organism-based; design: dose 10 mg/kg, route oral

CYP3A4, sequence (P08684 whole entry, canonical isoform): as the sequence (P08684 whole entry) above

Structure (SMILES)	inhibition at 1 µM [1]	inhibition at 1 µM [2]	pKi [3]	inhibition at 1 µM [4]	pKi [7]	pIC50 [9]	other results
O=C1CCC(c2ccc(OCCCN3CCCCC3)cc2)CC1	4.1%	21.4%	8.77	3.8%			
CN(C)[C@H]1CC[C@@H](c2ccc(OCCCN3CCCCC3)cc2)CC1					9.55	4.95	pIC50 [5]: 4.30; ED50 [6]: 3.7 mg/kg; pIC50 [8]: < 4.00
CN(C)[C@H]1CC[C@H](c2ccc(OCCCN3CCCCC3)cc2)CC1					9.28	4.39	pIC50 [5]: 4.37; ED50 [6]: 3.7 mg/kg; pIC50 [8]: < 4.00
c1cc([C@H]2CC[C@@H](N3CCC3)CC2)ccc1OCCCN1CCCCC1			9.47				
c1cc([C@H]2CC[C@H](N3CCC3)CC2)ccc1OCCCN1CCCCC1	4.2%	-12.1%	9.60	0.8%	8.80		ED50 [6]: 2.8 mg/kg; inhibition at 10 µM [10]: 41%
c1cc([C@H]2CC[C@@H](N3CCCC3)CC2)ccc1OCCCN1CCCCC1			9.48		9.00	4.65	pIC50 [5]: 4.38; pIC50 [8]: < 4.00; inhibition at 10 µM [10]: 15%; inhibition at 1 µM [11]: 11%
c1cc([C@H]2CC[C@H](N3CCCC3)CC2)ccc1OCCCN1CCCCC1			9.60		9.48	4.82	ED50 [6]: 3 mg/kg; pIC50 [8]: < 4.00; inhibition at 10 µM [10]: 22%; inhibition at 1 µM [11]: 14%
c1cc([C@H]2CC[C@H](N3CCCCC3)CC2)ccc1OCCCN1CCCCC1	5.2%	33.5%	9.19	1.4%	9.00		ED50 [6]: 4.2 mg/kg; inhibition at 1 µM [11]: 42%
CC1CCN([C@H]2CC[C@@H](c3ccc(OCCCN4CCCCC4)cc3)CC2)CC1	26.1%	52.9%	9.25	-7.8%			
CN1CCN([C@H]2CC[C@@H](c3ccc(OCCCN4CCCCC4)cc3)CC2)CC1			9.04				
CN1CCN([C@H]2CC[C@H](c3ccc(OCCCN4CCCCC4)cc3)CC2)CC1	20.9%	3.4%	9.49	3.4%	8.64		
c1cc([C@H]2CC[C@@H](N3CCOCC3)CC2)ccc1OCCCN1CCCCC1			9.17				
c1cc([C@H]2CC[C@H](N3CCOCC3)CC2)ccc1OCCCN1CCCCC1			9.39		8.80	4.36	pIC50 [5]: 4.18; Stability [12]: Stable; ED50 [6]: 1.3 mg/kg; pIC50 [8]: < 4.00; AUC(0-t) at 8 h [13]: 2110 ng·h/mL; inhibition at 10 µM [10]: 34%; Stability [14]: Stable; Kp [15]: 7.4; AUC(0-t) at 8 h [16]: 15600 ng·h/mL
OC1CCN([C@H]2CC[C@@H](c3ccc(OCCCN4CCCCC4)cc3)CC2)CC1			9.04				
OC1CCN([C@H]2CC[C@H](c3ccc(OCCCN4CCCCC4)cc3)CC2)CC1	3.3%	3.4%	9.24	15.7%			
c1ccc2c(c1)CN([C@H]1CC[C@@H](c3ccc(OCCCN4CCCCC4)cc3)CC1)C2			9.39				
c1ccc2c(c1)CN([C@H]1CC[C@H](c3ccc(OCCCN4CCCCC4)cc3)CC1)C2	8.9%	25.1%	9.77	21.9%	8.85		
c1ccc(CN[C@H]2CC[C@@H](c3ccc(OCCCN4CCCCC4)cc3)CC2)cc1			9.54				
c1ccc(CN[C@H]2CC[C@H](c3ccc(OCCCN4CCCCC4)cc3)CC2)cc1	39.9%	47.8%	9.59	20%	8.68	6.00	
CCCCN[C@H]1CC[C@@H](c2ccc(OCCCN3CCCCC3)cc2)CC1	25.4%	53.9%	9.28	2.9%		6.00	
CCCCN[C@H]1CC[C@H](c2ccc(OCCCN3CCCCC3)cc2)CC1	26.6%	54.7%	9.19	-8.9%		6.00	
CN[C@H]1CC[C@H](c2ccc(OCCCN3CCCCC3)cc2)CC1			8.49				
CN([C@H]1CC[C@H](c2ccc(OCCCN3CCCCC3)cc2)CC1)S(=O)(=O)c1ccccc1			8.26				
c1cc(OCCCN2CCCCC2)ccc1CN1CCCCC1 [JNJ-5207852]							AUC(0-t) at 3 h [17]: 1100 ng·h/mL; Tmax [18]: 0.5 h; AUC(0-t) at 3 h [19]: 1040 ng·h/mL; Tmax [20]: 3 h
